Measured values: paper PMC5743405 (International Journal of Oncology, 2017)

Experiments:
ADRB2 = assay: PathHunter β-arrestin; assay type: cell-based; settings: 6 μM
How it was run: (§1)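 β-Arrestin recruitment assay: the enzyme acceptor is fused to β-arrestin and the ED fragment to the GPCR. Recruitment restores β-galactosidase, read by chemiluminescence. % activity = 100% × (test − vehicle)/(max control ligand − vehicle). % inhibition = 100% × (1 − (test − vehicle)/(EC80 control − vehicle)). An agonist hit needs >30% activity and RLU > baseline + 3×SD. An antagonist hit needs >35% inhibition and RLU < EC80 RLU − 3×SD.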

BRS3 = assay: PathHunter β-arrestin; assay type: cell-based; settings: antagonist mode, 6 μM
How it was run: as §1

CALCRL-RAMP2 = assay: PathHunter β-arrestin; assay type: cell-based; settings: 6 μM
How it was run: as §1

DRD5 = assay: PathHunter β-arrestin; assay type: cell-based; settings: 6 μM
How it was run: (§2)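 Engineered cells express the receptor fused to one β-galactosidase fragment (ED) and β-arrestin fused to the complementing fragment (EA). Receptor activation recruits β-arrestin, which restores enzyme activity, and this is read by chemiluminescence (RLU). Agonist % activity is 100% × (test − vehicle)/(maximal control ligand − vehicle). Antagonist mode is challenged with an EC80 control agonist, and % inhibition is 100% × (1 − (test − vehicle)/(EC80 − vehicle)). Hits require >30% activity or >35% inhibition, plus a 3×SD RLU margin.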

EDG7 = assay: PathHunter β-arrestin; assay type: cell-based; settings: antagonist mode, 6 μM
How it was run: as §2

EDNRB = assay: PathHunter β-arrestin; assay type: cell-based; settings: antagonist mode, 6 μM
How it was run: as §2

F2R = assay: PathHunter β-arrestin; assay type: cell-based; settings: agonist mode, 6 μM
How it was run: as §2

FPR1 = assay: PathHunter β-arrestin; assay type: cell-based; settings: antagonist mode, 6 μM
How it was run: as §2

GPR109A = assay: PathHunter β-arrestin; assay type: cell-based; settings: antagonist mode, 6 μM
How it was run: (§3)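 Vendor-run (DiscoveRx) PathHunter enzyme fragment complementation. β-Arrestin carries the EA fragment and the receptor carries ED; recruitment restores β-gal activity, read by chemiluminescence (RLU). Agonist % activity = vehicle-subtracted RLU relative to max control ligand (gpcrMAX) or to vehicle (orphanMAX). Antagonist % inhibition = 100% × (1 − vehicle-subtracted sample RLU / vehicle-subtracted EC80 agonist control RLU).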

HTR1B = assay: PathHunter β-arrestin; assay type: cell-based; settings: antagonist mode, 6 μM
How it was run: as §3

HTR2A = assay: PathHunter β-arrestin; assay type: cell-based; settings: 6 μM
How it was run: as §3

LTB4R = assay: PathHunter β-arrestin; assay type: cell-based; settings: agonist mode, 6 μM
How it was run: as §3

MC1R = assay: PathHunter β-arrestin; assay type: cell-based; settings: 6 μM
How it was run: as §3

MC5R = assay: PathHunter β-arrestin; assay type: cell-based; settings: 6 μM
How it was run: as §3

MCHR2 = assay: PathHunter β-arrestin; assay type: cell-based; settings: 6 μM
How it was run: as §3

MTNR1A = assay: PathHunter β-arrestin; assay type: cell-based; settings: 6 μM
How it was run: as §3

NPFFR1 = assay: PathHunter β-arrestin; assay type: cell-based; settings: 6 μM
How it was run: as §3

P2RY2 = assay: PathHunter β-arrestin; assay type: cell-based; settings: 6 μM
How it was run: (§4)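 β-Arrestin recruitment to GPCR read by β-galactosidase fragment complementation and chemiluminescence. Agonist: % = 100 × (test − vehicle)/(max control ligand − vehicle), hit at >30% and RLU > baseline + 3 SD. Antagonist, against EC80 agonist: % inhibition = 100 × (1 − (test − vehicle)/(EC80 − vehicle)), hit at >35% and RLU < EC80 − 3 SD.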

P2RY6 = assay: PathHunter β-arrestin; assay type: cell-based; settings: antagonist mode, 6 μM
How it was run: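 GPCR-ED fusion and β-arrestin-EA fusion; arrestin recruitment restores β-galactosidase, read by chemiluminescence. Antagonist mode uses EC80 agonist challenge. % inhibition = 100 × (1 − (test − vehicle RLU)/(EC80 control − vehicle RLU)). Hit requires >35% inhibition and mean RLU below EC80 RLU − 3 × EC80 SD.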

PTAFR = assay: PathHunter β-arrestin; assay type: cell-based; settings: 6 μM
How it was run: as §4

PTGER3 = assay: PathHunter β-arrestin; assay type: cell-based; settings: 6 μM
How it was run: as §4

RXFP3 = assay: PathHunter β-arrestin; assay type: cell-based; settings: 6 μM
How it was run: as §4

SSTR1 = assay: PathHunter β-arrestin; assay type: cell-based; settings: agonist mode, 6 μM
SSTR3 = assay: PathHunter β-arrestin; assay type: cell-based; settings: 6 μM
How it was run: as §4

TBXA2R = assay: PathHunter β-arrestin; assay type: cell-based; settings: 6 μM
How it was run: as §4

TSHR(L) = assay: PathHunter β-arrestin; assay type: cell-based; settings: antagonist mode, 6 μM
VIPR1 = assay: PathHunter β-arrestin; assay type: cell-based; settings: antagonist mode, 6 μM
TLR4 = assay: western blot, JJ012 cells; assay type: cell-based, human; settings: vs untreated control, overnight incubation
TLR6 [1] = assay: western blot, JJ012 cells; assay type: cell-based, human; settings: vs untreated control, overnight incubation
TLR6 [2] = assay: immunocytochemistry, colocalization with TLR6, JJ012 cells; assay type: cell-based, human; settings: TLR6 yellow (DyLight 550), PRP-1 green (Alexa Fluor 488)
TLR6 [3] = assay: RT2 qPCR primer assay, JJ012 cells; assay type: cell-based, human
How it was run: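 RNA was extracted, checked by spectrophotometry and reverse-transcribed. Custom RT2 SYBR-Green primer assays were run on three samples in technical triplicate. Ct was normalised to mean GAPDH/ACTB, ΔΔCt taken versus control, and fold change = 2^−ΔΔCt.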

[4] = ref [61]; cited from earlier work

Proline rich polypeptide 1 [PRP-1]
% Activity (ADRB2; agonist mode): 3% | % Inhibition (ADRB2; antagonist mode): −3% | % Inhibition (BRS3): 4% | % Activity (CALCRL-RAMP2; agonist mode): 1% | % Inhibition (CALCRL-RAMP2; antagonist mode): −1% | % Activity (DRD5; agonist mode): 1% | % Inhibition (DRD5; antagonist mode): −8% | % Inhibition (EDG7): −3% | % Inhibition (EDNRB): −1% | % Activity (F2R): −2% | % Inhibition (FPR1): −4% | % Inhibition (GPR109A): −4% | % Inhibition (HTR1B): 4% | % Activity (HTR2A; agonist mode): 1% | % Inhibition (HTR2A; antagonist mode): −5% | % Activity (LTB4R): 1% | % Activity (MC1R; agonist mode): −2% | % Inhibition (MC1R; antagonist mode): −2% | % Activity (MC5R; agonist mode): 2% | % Inhibition (MC5R; antagonist mode): −5% | % Activity (MCHR2; agonist mode): 1% | % Inhibition (MCHR2; antagonist mode): −3% | % Activity (MTNR1A; agonist mode): 2% | % Inhibition (MTNR1A; antagonist mode): −9% | % Activity (NPFFR1; agonist mode): 3% | % Inhibition (NPFFR1; antagonist mode): −3% | % Activity (P2RY2; agonist mode): 2% | % Inhibition (P2RY2; antagonist mode): −4% | % Inhibition (P2RY6): 3% | % Activity (PTAFR; agonist mode): 1% | % Inhibition (PTAFR; antagonist mode): −8% | % Activity (PTGER3; agonist mode): 1% | % Inhibition (PTGER3; antagonist mode): −2% | % Activity (RXFP3; agonist mode): 6% | % Inhibition (RXFP3; antagonist mode): −3% | % Activity (SSTR1): −3% | % Activity (SSTR3; agonist mode): 1% | % Inhibition (SSTR3; antagonist mode): −5% | % Activity (TBXA2R; agonist mode): 1% | % Inhibition (TBXA2R; antagonist mode): −10% | % Inhibition (TSHR(L)): −4% | % Inhibition (VIPR1): −9% | protein expression (TLR4): PRP-1 did not have any effect | protein expression (TLR6 [1]): increased in dose-dependent manner | colocalization with TLR6 (TLR6 [2]): nuclear and cytoplasmic colocalization with PRP-1 is demonstrated | gene expression (TLR6 [3]; 1 μg/ml PRP-1, heat map, vs nontreated control, technical triplicates): high expression | fold change (∆Ct) (TLR6 [3]; qRT-PCR): did not report significant fold change | antibacterial properties [4]: antibacterial properties
